Measurements gathered from unrelated publications.
Each line is one published result; the experiments were not run side by side.

Compound	host	sample	route	dose	setting	quantity	value
N=c1c2c(-c3ccccc3)c(-c3ccccc3)n(Cc3ccccc3)c2ncn1[C@H]1CC[C@H](O)CC1	male cynomolgus monkey	plasma	oral	1 mg/kg	single dose	Tmax	~15 h
Cc1c(P(=S)(c2ccccc2)c2ccccc2)n2ccccc2[n+]1C/C=C/c1ccccc1	mouse	brain	intraperitoneal	10 mg/kg	–	tissue/plasma ratio	0.33
c1cc([C@H]2CC[C@]3(CC2)OO[C@]2(O3)C3CC4CC(C3)CC2C4)ccc1OCCN1CCOCC1	human	plasma	oral	400 mg	patients	AUC(0-inf)	6450 ng·h/mL
C=C(C)[C@@H]1CC[C@]2(NCCN3CCS(=O)(=O)CC3)CC[C@]3(C)[C@H](CC[C@@H]4[C@@]5(C)CC=C(C6=CC[C@@](COc7ncccc7C#N)(C(=O)O)CC6)C(C)(C)[C@@H]5CC[C@]43C)[C@@H]12	human	plasma	oral	100 mg	fed	AUC(0-inf)	43600 ng·h/mL
CC(=C/C=C/C(C)=C/C(=O)O)/C=C1\CCCc2ccccc21	human	plasma	oral	5 mg	single dose, fasted, healthy volunteers	AUC(0-inf)	193 ng·h/mL
O=C1[O][Pt]2([NH][C@@H]3CCCC[C@H]3[NH]2)[O]C1=O (relative stereo)	cynomolgus monkey	plasma	oral	10 mg/kg	–	Tmax	2 h
COc1ccc(C[C@@H]2NC(=O)[C@H]([C@@H](C)O)NC(=O)[C@@H]3[C@@H]4CCN3C(=O)[C@@H]3Cc5cn(c6ccc(F)cc56)CCCCCCN(Cc5ccc(cc5)CCNC(=O)[C@]5(C)CCCN5C2=O)C(=O)CCC(=O)N[C@@H](C)C(=O)N[C@H](CNC(=O)CCCCC[N+](C)(C)C)C(=O)N[C@@H](Cc2cccc(c2)CNC(=O)CO4)C(=O)N3)cc1	human	plasma	oral	200 mg	single dose, healthy volunteers	AUC(0-inf)	0.556 µM·h
N=C(N)NCCC[C@@H](NC(=O)[C@@H](N)Cc1ccccc1)C(=O)N[C@@H](Cc1ccccc1)C(=O)N[C@@H](CCCCN)C(N)=O	human	plasma	subcutaneous	5 mg	patients	AUC(0-t)	861 ng·h/mL
